How the values were obtained:
[1] = biological target: Glutamate NMDA receptor; Grin1/Grin2c (Rattus norvegicus, UniProt P35439+Q00961); assay: Inhibitory activity against Xenopus oocytes expressing rat N-Methyl-D-aspartate (NR1A/2C) Receptor subtype.; format: cell-based, Oocyte
Outline: (§1)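 Electrophysiology on oocytes expressing each NMDA subunit combination. IC50 from curve fitting of concentration-inhibition data pooled from 1-7 separate experiments.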

[2] = biological target: Glutamate NMDA receptor; Grin1/Grin2a (Rattus norvegicus, UniProt P35439+Q00959); assay: Inhibitory activity against Xenopus oocytes expressing rat N-Methyl-D-aspartate (NR1A/2A) Receptor subtype.; format: cell-based, Oocyte; outline: as §1
[3] = biological target: Glutamate NMDA receptor; Grin1/Grin2b (Rattus norvegicus, UniProt P35439+Q00960); assay: Inhibitory activity against Xenopus oocytes expressing rat N-Methyl-D-aspartate (NR1A/2B) Receptor subtype.; format: cell-based, Oocyte; outline: as §1
[4] = biological target: T1, Adrenergic receptor alpha-1 (Rattus norvegicus, UniProt P15823+P23944+P43140); assay: Inhibition of [3H]prazosin binding at alpha-1 adrenergic receptor in rat brain cortical membranes.; format: cell membranes, Membrane
T1 sequence (P15823 whole entry): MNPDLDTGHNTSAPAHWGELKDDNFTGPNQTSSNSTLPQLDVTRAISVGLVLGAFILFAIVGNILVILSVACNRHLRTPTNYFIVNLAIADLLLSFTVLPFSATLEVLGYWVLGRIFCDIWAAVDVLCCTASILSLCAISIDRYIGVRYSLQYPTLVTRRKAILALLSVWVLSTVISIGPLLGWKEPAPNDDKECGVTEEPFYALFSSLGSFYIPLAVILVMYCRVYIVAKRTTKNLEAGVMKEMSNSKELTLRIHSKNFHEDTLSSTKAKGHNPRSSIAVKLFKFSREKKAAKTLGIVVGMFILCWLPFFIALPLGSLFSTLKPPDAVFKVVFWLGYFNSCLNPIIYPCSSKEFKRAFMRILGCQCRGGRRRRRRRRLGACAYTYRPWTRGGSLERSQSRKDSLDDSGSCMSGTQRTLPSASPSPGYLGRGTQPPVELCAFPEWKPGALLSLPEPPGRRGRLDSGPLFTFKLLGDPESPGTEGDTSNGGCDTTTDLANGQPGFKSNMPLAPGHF
T1 sequence (P23944 whole entry): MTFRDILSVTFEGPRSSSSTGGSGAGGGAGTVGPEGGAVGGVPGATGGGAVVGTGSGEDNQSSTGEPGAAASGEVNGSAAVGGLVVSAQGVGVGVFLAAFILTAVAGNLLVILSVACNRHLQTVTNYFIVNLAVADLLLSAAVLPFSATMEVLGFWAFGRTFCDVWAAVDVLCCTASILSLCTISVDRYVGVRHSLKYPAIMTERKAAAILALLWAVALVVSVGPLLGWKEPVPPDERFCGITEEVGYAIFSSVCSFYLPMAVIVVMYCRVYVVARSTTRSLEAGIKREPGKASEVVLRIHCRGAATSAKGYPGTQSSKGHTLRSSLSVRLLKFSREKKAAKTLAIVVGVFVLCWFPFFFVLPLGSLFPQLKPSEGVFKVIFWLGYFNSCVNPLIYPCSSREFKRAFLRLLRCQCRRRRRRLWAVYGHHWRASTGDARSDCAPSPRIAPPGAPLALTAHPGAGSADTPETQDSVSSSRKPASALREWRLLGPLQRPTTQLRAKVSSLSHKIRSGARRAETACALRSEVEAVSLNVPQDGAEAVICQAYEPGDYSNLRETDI
T1 sequence (P43140 whole entry): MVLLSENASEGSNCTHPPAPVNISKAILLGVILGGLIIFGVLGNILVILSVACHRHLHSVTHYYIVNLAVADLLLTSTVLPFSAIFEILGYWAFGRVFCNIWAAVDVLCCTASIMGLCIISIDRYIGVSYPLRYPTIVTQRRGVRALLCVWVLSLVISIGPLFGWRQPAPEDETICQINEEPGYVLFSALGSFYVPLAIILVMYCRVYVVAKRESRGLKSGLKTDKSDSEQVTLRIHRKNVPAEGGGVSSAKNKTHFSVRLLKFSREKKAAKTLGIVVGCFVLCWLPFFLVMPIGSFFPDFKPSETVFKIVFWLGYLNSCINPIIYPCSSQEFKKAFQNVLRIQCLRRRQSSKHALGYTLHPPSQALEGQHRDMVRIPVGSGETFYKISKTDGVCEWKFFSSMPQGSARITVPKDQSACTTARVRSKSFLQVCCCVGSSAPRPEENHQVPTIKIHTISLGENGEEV
Outline: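 Membranes from Sprague-Dawley rat cortex, sucrose/Tris homogenate washed three times. Assayed in 140 mM NaCl/5 mM MgCl2/50 mM Tris-HCl pH 7.4. 200 µg protein incubated with 0.8 nM [3H]prazosin; 10 µM phentolamine defined nonspecific binding. Nine concentrations in duplicate; IC50 from sigmoidal fit.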

D(2) dopamine receptor = D(2) dopamine receptor (Rattus norvegicus, UniProt P61169); assay: Inhibition of [3H]-raclopride binding at Dopamine receptor D2 in rat brain membranes.; format: cell membranes
Outline: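 Rat striatal membranes, washed in 50 mM Tris-HCl pH 7.4, assayed in 120 mM NaCl/5 mM KCl/50 mM Tris-HCl pH 7.4. 200 µg membrane protein with 3 nM [3H]raclopride; nonspecific binding with 300 µM sulpiride. Nine concentrations in duplicate; IC50 by sigmoidal curve fit.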

Mus musculus = organism: Mus musculus; assay: Effective dose for protection against MES seizures in mice; format: functional
Outline: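 Male Swiss Webster mice (23-27 g, food and water ad libitum), compound given iv as 5 mg/mL solution in 0.2 M Tris. Seizure protection tested 2 min after dosing; corneal electroshock, rectangular pulses 50 mA, 60-75 Hz, 0.8 ms width, 0.2 s train. Seizure scored as tonic hind-limb extension. ED50 with 95% confidence limits; at least 24 animals per compound.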

Glutamate NMDA receptor; Grin1/Grin2a, sequence (Q00959 whole entry, other chains not shown): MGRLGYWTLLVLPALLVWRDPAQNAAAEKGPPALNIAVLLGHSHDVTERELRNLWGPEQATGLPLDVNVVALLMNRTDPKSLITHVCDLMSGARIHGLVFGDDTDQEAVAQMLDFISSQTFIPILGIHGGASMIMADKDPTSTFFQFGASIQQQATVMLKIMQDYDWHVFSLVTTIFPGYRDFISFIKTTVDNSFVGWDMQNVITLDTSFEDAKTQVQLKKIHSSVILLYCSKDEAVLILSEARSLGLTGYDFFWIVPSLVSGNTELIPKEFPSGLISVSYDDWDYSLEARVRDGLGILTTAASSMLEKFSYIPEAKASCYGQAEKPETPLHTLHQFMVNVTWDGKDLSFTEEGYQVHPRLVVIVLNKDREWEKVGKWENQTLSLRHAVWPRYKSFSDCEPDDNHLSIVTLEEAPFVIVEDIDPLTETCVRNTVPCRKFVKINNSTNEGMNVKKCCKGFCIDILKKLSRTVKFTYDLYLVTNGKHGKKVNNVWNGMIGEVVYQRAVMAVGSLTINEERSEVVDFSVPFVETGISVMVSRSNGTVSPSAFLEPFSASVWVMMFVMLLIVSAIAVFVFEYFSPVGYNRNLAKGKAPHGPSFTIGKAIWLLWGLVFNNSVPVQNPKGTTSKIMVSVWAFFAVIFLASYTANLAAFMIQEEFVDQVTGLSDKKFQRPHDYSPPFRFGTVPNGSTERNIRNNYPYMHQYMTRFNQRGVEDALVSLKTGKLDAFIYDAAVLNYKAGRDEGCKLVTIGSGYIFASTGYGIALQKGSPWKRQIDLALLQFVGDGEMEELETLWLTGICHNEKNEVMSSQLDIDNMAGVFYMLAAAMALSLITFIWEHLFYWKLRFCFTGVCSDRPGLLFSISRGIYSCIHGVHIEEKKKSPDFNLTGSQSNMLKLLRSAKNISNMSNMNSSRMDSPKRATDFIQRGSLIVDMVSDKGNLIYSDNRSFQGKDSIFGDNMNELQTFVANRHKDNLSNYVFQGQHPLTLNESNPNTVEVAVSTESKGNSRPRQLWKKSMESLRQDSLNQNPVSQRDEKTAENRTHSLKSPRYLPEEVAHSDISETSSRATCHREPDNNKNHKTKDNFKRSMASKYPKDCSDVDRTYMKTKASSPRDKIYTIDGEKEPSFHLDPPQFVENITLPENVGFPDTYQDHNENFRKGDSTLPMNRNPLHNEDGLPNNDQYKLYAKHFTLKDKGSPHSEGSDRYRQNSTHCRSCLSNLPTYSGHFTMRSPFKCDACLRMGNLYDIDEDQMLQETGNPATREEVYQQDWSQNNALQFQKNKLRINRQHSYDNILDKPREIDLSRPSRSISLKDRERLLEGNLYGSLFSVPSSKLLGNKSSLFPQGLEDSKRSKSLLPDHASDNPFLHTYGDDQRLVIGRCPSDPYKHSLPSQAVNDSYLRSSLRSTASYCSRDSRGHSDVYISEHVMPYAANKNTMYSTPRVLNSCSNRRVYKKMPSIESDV
Glutamate NMDA receptor; Grin1/Grin2c, sequence (Q00961 whole entry, other chains not shown): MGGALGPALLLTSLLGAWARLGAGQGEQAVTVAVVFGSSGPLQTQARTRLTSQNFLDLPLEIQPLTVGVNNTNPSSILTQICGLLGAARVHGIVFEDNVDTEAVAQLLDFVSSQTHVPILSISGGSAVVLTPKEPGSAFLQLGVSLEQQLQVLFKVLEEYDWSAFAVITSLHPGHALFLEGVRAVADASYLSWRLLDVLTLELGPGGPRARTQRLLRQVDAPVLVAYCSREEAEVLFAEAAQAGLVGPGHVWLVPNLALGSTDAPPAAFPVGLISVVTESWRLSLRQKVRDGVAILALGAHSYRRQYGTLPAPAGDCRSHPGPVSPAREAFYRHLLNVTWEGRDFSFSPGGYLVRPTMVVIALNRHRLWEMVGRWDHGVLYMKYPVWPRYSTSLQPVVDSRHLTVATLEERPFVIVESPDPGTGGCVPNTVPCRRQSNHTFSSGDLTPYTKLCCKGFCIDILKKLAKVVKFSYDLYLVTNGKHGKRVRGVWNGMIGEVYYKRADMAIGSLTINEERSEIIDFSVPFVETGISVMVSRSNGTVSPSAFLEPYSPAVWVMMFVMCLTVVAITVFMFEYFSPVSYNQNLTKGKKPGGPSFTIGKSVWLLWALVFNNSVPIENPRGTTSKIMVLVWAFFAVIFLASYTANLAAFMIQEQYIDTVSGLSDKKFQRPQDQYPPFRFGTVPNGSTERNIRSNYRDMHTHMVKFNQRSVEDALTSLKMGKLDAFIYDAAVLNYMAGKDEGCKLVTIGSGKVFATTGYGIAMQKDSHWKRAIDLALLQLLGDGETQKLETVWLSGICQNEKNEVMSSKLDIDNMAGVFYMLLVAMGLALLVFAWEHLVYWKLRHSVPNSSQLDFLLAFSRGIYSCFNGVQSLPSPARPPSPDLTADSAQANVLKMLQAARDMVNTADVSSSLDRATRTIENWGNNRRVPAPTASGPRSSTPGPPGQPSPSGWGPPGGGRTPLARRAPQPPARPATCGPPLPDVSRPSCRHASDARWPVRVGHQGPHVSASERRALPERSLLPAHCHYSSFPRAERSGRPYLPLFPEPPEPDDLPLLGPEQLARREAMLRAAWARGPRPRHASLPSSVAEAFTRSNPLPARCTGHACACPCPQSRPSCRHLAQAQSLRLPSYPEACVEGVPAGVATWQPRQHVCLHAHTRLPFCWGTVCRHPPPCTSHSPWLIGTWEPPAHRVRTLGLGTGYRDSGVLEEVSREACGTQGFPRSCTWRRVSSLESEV
Glutamate NMDA receptor; Grin1/Grin2b, sequence (Q00960 whole entry, other chains not shown): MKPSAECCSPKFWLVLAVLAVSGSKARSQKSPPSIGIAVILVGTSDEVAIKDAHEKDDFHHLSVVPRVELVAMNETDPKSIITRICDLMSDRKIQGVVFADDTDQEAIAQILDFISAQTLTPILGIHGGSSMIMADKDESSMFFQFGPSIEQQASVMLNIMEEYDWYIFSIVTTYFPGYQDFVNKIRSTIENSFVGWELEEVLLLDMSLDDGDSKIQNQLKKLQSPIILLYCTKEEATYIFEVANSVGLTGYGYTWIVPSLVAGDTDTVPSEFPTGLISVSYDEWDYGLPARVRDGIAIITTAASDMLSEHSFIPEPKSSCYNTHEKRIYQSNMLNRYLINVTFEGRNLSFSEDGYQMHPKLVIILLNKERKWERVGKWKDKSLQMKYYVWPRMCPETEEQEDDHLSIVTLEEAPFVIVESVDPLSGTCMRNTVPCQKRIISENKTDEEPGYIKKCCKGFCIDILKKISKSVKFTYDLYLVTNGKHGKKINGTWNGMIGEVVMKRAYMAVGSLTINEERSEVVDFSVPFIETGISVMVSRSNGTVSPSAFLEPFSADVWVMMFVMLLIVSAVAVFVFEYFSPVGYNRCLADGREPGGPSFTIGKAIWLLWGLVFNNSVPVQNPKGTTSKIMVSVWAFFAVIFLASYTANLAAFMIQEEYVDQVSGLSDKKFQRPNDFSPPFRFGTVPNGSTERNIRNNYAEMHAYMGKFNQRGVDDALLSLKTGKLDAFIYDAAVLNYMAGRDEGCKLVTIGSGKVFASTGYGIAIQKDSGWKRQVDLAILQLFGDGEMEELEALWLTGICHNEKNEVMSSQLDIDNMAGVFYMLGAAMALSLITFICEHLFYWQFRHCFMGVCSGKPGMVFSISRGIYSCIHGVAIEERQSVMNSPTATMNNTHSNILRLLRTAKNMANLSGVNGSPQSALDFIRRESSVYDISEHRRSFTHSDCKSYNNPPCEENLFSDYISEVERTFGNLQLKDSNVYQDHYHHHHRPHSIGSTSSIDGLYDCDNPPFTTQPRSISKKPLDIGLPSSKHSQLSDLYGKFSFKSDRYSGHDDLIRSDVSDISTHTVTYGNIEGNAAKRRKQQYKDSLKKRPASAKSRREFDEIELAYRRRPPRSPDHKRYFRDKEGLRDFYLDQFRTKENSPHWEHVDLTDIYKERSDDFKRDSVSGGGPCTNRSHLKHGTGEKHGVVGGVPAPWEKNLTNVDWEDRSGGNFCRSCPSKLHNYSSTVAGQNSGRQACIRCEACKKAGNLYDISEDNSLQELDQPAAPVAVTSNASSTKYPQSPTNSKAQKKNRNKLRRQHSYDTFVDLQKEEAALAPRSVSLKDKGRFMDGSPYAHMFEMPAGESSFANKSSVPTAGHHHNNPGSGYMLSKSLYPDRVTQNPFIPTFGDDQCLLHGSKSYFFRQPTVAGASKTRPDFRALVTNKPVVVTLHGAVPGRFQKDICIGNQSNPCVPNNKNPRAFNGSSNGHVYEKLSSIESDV
D(2) dopamine receptor, sequence (P61169 whole entry): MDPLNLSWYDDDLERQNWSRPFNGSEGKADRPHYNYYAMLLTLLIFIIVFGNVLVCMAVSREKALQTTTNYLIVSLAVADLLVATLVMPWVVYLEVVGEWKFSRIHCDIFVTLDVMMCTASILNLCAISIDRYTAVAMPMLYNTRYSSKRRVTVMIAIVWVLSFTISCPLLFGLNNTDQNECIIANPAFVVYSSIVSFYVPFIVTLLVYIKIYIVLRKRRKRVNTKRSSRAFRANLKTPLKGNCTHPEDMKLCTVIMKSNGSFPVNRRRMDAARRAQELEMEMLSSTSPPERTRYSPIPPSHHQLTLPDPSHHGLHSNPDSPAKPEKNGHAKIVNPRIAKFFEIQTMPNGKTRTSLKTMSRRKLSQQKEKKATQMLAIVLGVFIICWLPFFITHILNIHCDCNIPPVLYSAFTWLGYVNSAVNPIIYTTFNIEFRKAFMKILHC

IC50 [1] [µM] | IC50 [2] [µM] | IC50 [3] [µM] | IC50 [4] [µM] | IC50 (D(2) dopamine receptor) [µM] | Compound | ED50 (Mus musculus) [mg/kg]
> 100 | 59 | 0.019 |  |  | Oc1ccc(C2CCN(CCOCc3ccccc3)CC2)cc1 | 
> 100 | > 100 | 0.071 |  |  | Oc1ccc(CC2CCN(CCCCc3ccccc3)CC2)cc1 | 
> 100 | > 100 | 0.022 | 0.54 | 1.2 | Br.Oc1ccc(C2CCN(CCCCc3ccccc3)CC2)cc1 | 0.23
> 100 | > 100 | > 100 | 1.7 | 0.41 | COc1ccc(C2CCN(CCCCc3ccccc3)CC2)cc1.Cl | 0.56
> 100 | > 100 | 0.075 |  |  | Oc1ccc(C2CCN(CCCCCc3ccccc3)CC2)cc1 | 
> 100 | 51 | 0.074 |  |  | Oc1ccc(C2CCN(CCCc3ccccc3)CC2)cc1 | 
> 100 | 43 | 0.23 |  |  | Oc1ccc(CCCCN2CCC(c3ccccc3)CC2)cc1 | 
> 100 | > 100 | 0.059 |  |  | Oc1ccc(CC2CCN(CCCc3ccccc3)CC2)cc1 | 
> 100 | 41 | 0.017 |  |  | Oc1ccc(C2CCN(CCCCCc3ccccc3)C2)cc1 (stereo not drawn) | 
> 100 | 52 | 0.13 |  |  | Oc1ccc(C2CCN(CCCCc3ccccc3)C2)cc1 (stereo not drawn) | 
> 100 | > 100 | 0.019 | 1.4 | 5.9 | Oc1ccc(C2CCN(CC(O)CCc3ccccc3)CC2)cc1 (stereo not drawn) | 0.46
> 100 | > 100 | 0.8 |  |  | Oc1ccc(CC2CCN(CCC#Cc3ccccc3)CC2)cc1 | 
> 100 | > 100 | 0.18 |  |  | Oc1ccc(CC2CCN(CC#Cc3ccccc3)CC2)cc1 | 

Compound | IC50 [1] [µM] | IC50 [2] [µM] | IC50 [3] [µM] | IC50 [4] [µM] | IC50 (D(2) dopamine receptor) [µM] | ED50 (Mus musculus) [mg/kg]
CCCCN1CCC(c2ccc(O)cc2)CC1 | > 100 | > 100 | 61 |  |  | 
Oc1ccc(C2=CCN(CCCCc3ccccc3)CC2)cc1 | > 100 | > 100 | 0.011 |  |  | 
Oc1ccc(C2(O)CCN(CCCCc3ccccc3)CC2)cc1 | > 100 | 62 | 0.012 | 2.2 | 22 | 2.3
Oc1ccc(C2(O)CCN(CC(O)CCc3ccccc3)CC2)cc1 (stereo not drawn) | > 100 |  | 0.026 | 14 | 105 | 5.7
c1ccc(CCCCN2CCC(c3ccccc3)CC2)cc1 | > 100 | > 100 | 2.2 |  |  | 

— ChEMBL document CHEMBL1132970, “Synthesis of N-substituted 4-(4-hydroxyphenyl)piperidines, 4-(4-hydroxybenzyl)piperidines, and (+/-)-3-(4-hydroxyphenyl)pyrrolidines: selective antagonists at the 1A/2B NMDA receptor subtype” (J Med Chem, 2000)
